Screening data deposited in PubChem BioAssay by Broad Institute.
An excerpt weighted towards active compounds, which were near 2.6% of everything screened.
PvdQ inh: P. aeruginosa PvdQ acylase inhibition. inhibition, % at 10 µM. purified PvdQ acylase, fluorescence plate reader. 340,000 compounds, 0.063% hits; in the data active means inhibition above about 30%, passing the limit was not always enough; inconclusive means no clear call, values can overlap the other calls
dFosB act: enhances mouse delta FosB homodimer DNA binding. purified delta FosB, TAMRA-CDK5 oligo fluorescence polarization; percent of positive-control signal above neutral wells. P13346. 340,000 compounds, 0.99% hits. activation, % at 25 µM. AID 493131;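 active means mean activation above about 17%, with every replicate also reaching it, limit read from the data, passing the limit was not always enough; inconclusive means only one of the two conditions met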
Target sequence (P13346 whole entry, looked up): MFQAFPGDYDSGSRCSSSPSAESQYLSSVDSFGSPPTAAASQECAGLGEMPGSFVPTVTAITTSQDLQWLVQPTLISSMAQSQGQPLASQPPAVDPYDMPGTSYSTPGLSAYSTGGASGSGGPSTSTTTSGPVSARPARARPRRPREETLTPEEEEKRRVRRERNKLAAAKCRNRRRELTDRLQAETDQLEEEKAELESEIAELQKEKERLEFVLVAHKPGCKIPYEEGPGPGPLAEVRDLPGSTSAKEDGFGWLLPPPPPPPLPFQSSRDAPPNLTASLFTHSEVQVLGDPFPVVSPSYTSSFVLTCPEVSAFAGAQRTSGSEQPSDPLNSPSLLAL
SR-BI DiI-HDL act: enhances SR-BI lipid uptake from DiI-HDL | CHO ldlA[mSR-BI] cells, DiI-HDL uptake fluorescence, 3 h; 100 = double the neutral-control signal | activation, % at 12.5 µM | 320,000 compounds, 0.096% hits | AID 504775;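 active means mean replicate activation of at least 60% and every replicate at or above 60%; inconclusive means mean or all-replicate condition met, but not both; inactive means mean below 60% and not all replicates reaching 60%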
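Test system: SR-BI-overexpressing, LDLR-lacking CHO cells; Medium: Ham's F12 with 0.5% BSA, HEPES 25 mM, pH 7.4; Schedule: 3 h, 37 °C; Technique: bottom-read fluorescence, 550/595 nm.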
rRNA inh HTS: inhibitors of bacterial rRNA selective over humanized ribosomes | E. coli WT GFP vs humanized-ribosome RFP mutants, fluorescence, 24 h; hits give low values; DMSO median 0, no signal -100 | 350,000 compounds, 1.6% hits | GFP signal change (wild-type ribosome), % (concentration not given with the values);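 active means significant combined selectivity score with lowered wild-type GFP, culture density cut under 30%, mutant RFP and density less affected; inactive means any of these conditions unmet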
XiGFP reactiv: X-chromosome reactivation activator | XiGFP mouse fibroblasts, % GFP-positive cells imaging, 3 d; cells co-treated with 5-aza-dC sensitizer; scaled so ellipticine positive control = 100% | AID 743238 | activation, % at 7.58 µM | 360,000 compounds, 0.055% hits;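 active means mean normalized replicate activation at least 10% and every replicate at or above 10%; inconclusive means only one of the two criteria met; inactive means mean below 10% and not all replicates reach 10%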
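System: SV40-immortalized XiGFP fibroblast cells, line 68-5-11 / Incubation: 3-day compound exposure, then 15 min fixation at room temperature / Compound: single concentration per compound, delivered by pin transfer / Buffer or medium: DMEM plus 5-aza-dC sensitizer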
SR-BI HDL uptake: mouse SR-BI HDL lipid transfer inhibition. ldlA[mSR-BI] CHO cells, DiI-HDL uptake fluorescence, 3 h. inhibition, % at 12.5 µM. 320,000 compounds, 0.96% hits. AID 488896;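 active means mean replicate inhibition of at least 70% and a set share of replicates each scoring 70 or more; inconclusive means meets just one of the two criteria; inactive means fails both criteria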
AID977621: wild-type E. coli growth inhibition versus H69 humanized strain – H69 mutant RFP, wild-type GFP, cherry-pick, dose response. shares compounds with rRNA inh HTS. fluorescence, 24 h. activity change, negative = inhibition at 50 µM. 1,900 tested, under 10 active. AID 977621;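 active means Wild-type ribosome reporter drop at least double the humanized mutant ribosome reporter drop, growth loss under a set limit; inconclusive means no clear call, values can overlap the other calls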;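 further: wild-type GFP and H69 mutant RFP strains grown together 50/50 in each well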
AID977628: growth of wild-type and h24-humanized E. coli strains – h24 mutant RFP vs wild-type GFP, cherry-pick, dose response | shares compounds with rRNA inh HTS | E. coli WT GFP strain growth, fluorescence, 24 h | activity change, negative = inhibition at 50 µM | 1,900 tested, under 10 active | AID 977628;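 active means compound lowering the normal-ribosome reporter at least twice as much as the humanized-ribosome reporter, growth loss under a set limit; inconclusive means no clear call, values can overlap the other calls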;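 further: wild-type GFP and h24 humanized RFP strains co-cultured 1 to 1 per well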
Hits are given with their value; i = inactive; ? = inconclusive; nt = no result given; ! = repeats disagree.

SMILES | PvdQ inh | dFosB act | SR-BI DiI-HDL act | rRNA inh HTS | XiGFP reactiv | SR-BI HDL uptake | AID977621 | AID977628
O=C(Nc1ccc2c(c1)OCCO2)c1cccnc1Oc1ccc(Cl)cc1 | i | i | i | -27.2 | i | i | i | nt
CC1CCCC(NC(=O)COC(=O)Cc2c[nH]c3ccccc23)C1C (stereo not given) | i | i | i | -29.1 | i | i | i | i
Cc1cc(C(C)(C)C)oc1C(=O)N(CC(=O)NC1CCCC1)c1c(C)cccc1C | i | i | i | -25 | nt | i | nt | i
CC1CCCCN1c1ncnc2ccccc12 (stereo not given) | i | i | i | nt | nt | i | nt | nt
CCOC(=O)c1nnn(-c2nonc2N)c1COc1ccccc1 | i | i | i | nt | nt | i | nt | nt
O=C(Nc1ccc(F)c(Cl)c1)C1CC2CCC1C2 (stereo not given) | i | i | i | -28 | i | i | i | i
Cc1noc(C)c1COc1ccccc1C(=O)NCCc1ccc(Cl)cc1 | i | i | i | i | i | i | nt | nt
O=C(Nc1cccnc1)c1sc2cccc(F)c2c1Cl | i | i | i | -20 | i | i | i | i
CC(=O)Oc1c(C)c(OC(C)=O)c2c(c1C(C)=O)OC1CC(=O)C(C(C)=O)=C(O)C21C (stereo not given) | i | i | i | i | i | i | nt | nt
COc1cc(/C=C2\C(=O)ON=C2c2ccc(Cl)cc2)ccc1O | nt | nt | nt | i | i | nt | nt | nt
COc1ccc2nc(C)cc(N/N=C/c3ccc(F)cc3)c2c1 | i | i | i | i | i | i | nt | nt
C[C@@H]1CCCCO[C@@H](CN(C)C(=O)Nc2ccc(F)cc2)[C@H](C)CN([C@H](C)CO)C(=O)c2cc(NC(=O)c3ccccc3)ccc2O1 | nt | nt | nt | i | i | nt | nt | nt
Cc1cccc(CN2CCN(c3ncccn3)CC2)c1 | i | i | i | i | i | i | nt | nt
O=C(O)c1cc(-c2ccc(Cl)s2)nc2ccccc12 | i | i | i | -27 | i | i | i | ?
Cc1ccc2oc(=O)n(CCCOc3ccccc3C)c2c1 | i | i | i | -19.0 | i | i | i | ?
CCOC(=O)CC1=C(C(=O)OCC)C(c2ccc(OC)c(OC)c2)C(C#N)=C(N)O1 (stereo not given) | i | i | i | nt | nt | i | nt | nt
Cc1ccc(-c2nc(CN3CCCCC3c3cccc(F)c3)c(C)o2)o1 (stereo not given) | i | i | i | -18 | i | i | i | i
COc1ccc(CCN(C)CCC(=O)Nc2cccc(C)c2)cc1OC | i | i | i | i | i | i | nt | nt
CN1C(=O)c2cc(NC(=O)c3cccc(F)c3)ccc2OC[C@H]2O[C@@H](CC(=O)NCC3CCCCC3)CC[C@@H]21 | nt | nt | nt | -25.1! | i | nt | i | i
O=C(CSc1nnnn1-c1cccc2c1CCCC2)N1CCOCC1 | i | i | i | i | nt | i | nt | nt
C[C@H](CO)N1C[C@H](C)[C@@H](CN(C)C(=O)CN(C)C)Oc2ncc(C#Cc3cccnc3)cc2C1=O | nt | nt | nt | i | i | nt | nt | nt
COc1ccc(NC(=O)c2ccc(COc3ccccc3Br)o2)c(OC)c1 | nt | nt | nt | -16 | i | nt | i | i
CSCCC1NC(=O)N(C(C)C(=O)Nc2cc(Cl)cc(Cl)c2)C1=O (stereo not given) | i | i | i | -21 | i | i | i | i
CC(C)OC(=O)c1sc2nc(-c3ccccc3)ccc2c1N | i | i | i | -26 | nt | i | i | ?
c1ccc2sc(NCC3CCCO3)nc2c1 (stereo not given) | i | i | i | i | i | i | nt | nt
SMILES | PvdQ inh | dFosB act | SR-BI DiI-HDL act | rRNA inh HTS | XiGFP reactiv | SR-BI HDL uptake | AID977621 | AID977628
CC(=O)Nc1cccc(NC(=O)CCN2C(=O)c3ccccc3S2(=O)=O)c1 | i | i | i | -14 | i | i | ? | i
COC(=O)c1ccc(OS(=O)(=O)c2ccc(NC(C)=O)cc2)cc1 | i | i | i | -21.4 | i | i | nt | ?
O=C1CSC(c2cccnc2)N1Cc1ccc(Cl)c(Cl)c1 (stereo not given) | i | i | i | -35 | i | i | nt | i
O=C(NCCCCc1ccccc1)c1ccccc1F | i | i | i | i | i | i | nt | nt
O=C(N/N=C/c1c[nH]c2ccccc12)c1cccc([N+](=O)[O-])c1 | i | i | i | nt | i | i | nt | nt
COc1ccccc1CN1Cc2ccccc2Oc2ccccc2S1(=O)=O | nt | nt | nt | -27 | i | nt | ? | nt
COc1ccccc1NC(=O)CSc1nccn1Cc1ccc(F)cc1 | i | i | i | -24 | i | i | i | nt
O=c1c2cc(Br)ccc2[nH]c(=S)n1Cc1ccccc1 | i | i | i | -36 | i | i | i | nt
CO[C@@H](CN(C)S(=O)(=O)c1ccc(F)cc1)[C@@H](C)CN([C@H](C)CO)S(=O)(=O)c1cccc(Cl)c1 | nt | nt | nt | i | i | nt | nt | nt
CC(C)Oc1ccc(C(CC(=O)O)NC(=O)C(Sc2ccccc2)c2ccccc2)cc1 (stereo not given) | i | i | i | -27.3 | i | i | i | nt
CC(=O)c1sc(Nc2ccccc2)nc1C | nt | nt | nt | i | i | nt | nt | nt
COc1ccc(Cl)cc1NC(=O)CCc1ccccc1 | i | i | i | nt | nt | i | nt | nt
Nc1ccc(C(=O)N2N=C(c3ccccc3)CC2(O)C(F)(F)F)cc1 (stereo not given) | i | i | i | i | i | i | nt | nt
CCOc1ccc(NC(=O)COC(=O)C2CC2C)cc1 (stereo not given) | i | i | i | i | i | i | nt | nt
Cc1nc(N)sc1Cc1ccc2c(c1)OCO2 | i | i | i | nt | nt | i | nt | nt
Cc1cc2oc3c(c(=O)c2cc1C)C(c1ccc(F)cc1)N(CCCN1CCOCC1)C3=O (stereo not given) | i | ? | i | i | i | i | nt | nt
COc1cc(NC(=O)c2cccnc2)ccc1-c1cc2ccccc2oc1=O | nt | nt | nt | i | i | nt | nt | nt
C[C@H]1CN([C@@H](C)CO)S(=O)(=O)c2ccc(-c3ccc(C#N)cc3)cc2O[C@H]1CN(C)C(=O)CN(C)C | nt | nt | nt | i | i | nt | nt | nt
COCCn1c(SCC(=O)Nc2ccccc2OC)nc2ccccc21 | i | i | i | -24 | i | i | i | ?
O=C(Nc1ccccc1)N[C@H]1CC[C@@H](CCNC(=O)c2ccccc2F)O[C@H]1CO | nt | nt | nt | i | i | nt | nt | nt
Cc1ccc2oc(=O)n(CC(=O)OCCC(C)C)c2c1 | i | i | i | -17.9 | i | i | i | i
Cc1nc(N2CCC(C)CC2)c(C#N)c(C)c1[N+](=O)[O-] | i | i | i | -25 | i | i | i | i
O=C(NCc1ccco1)c1ccc2ccccc2n1 | i | i | i | -14.0 | i | i | i | ?
